Experiments:
Homo sapiens = species: Homo sapiens; experiment: Selectivity ratio IC50 for inhibition of human CYP1B1 expressed in HEK293 cells toIC50 for Inhibition of CYP1A1 expressed in HEK293 cells; assay type: cell-based
Cytochrome P450 1A1 [1] = molecular target: T1, Cytochrome P450 1A1 (Homo sapiens, UniProt P04798); experiment: Inhibition of human CYP1A1 expressed in HEK293 cells assessed as reduction in CYP1A1 mediated […] induced-toxicity by measuring EC50 at 3 times of IC50 concentration by MTT assay relative to control; assay type: cell-based; design: scale not given: the % may be the effect or the level left
T1 sequence (P04798 whole entry): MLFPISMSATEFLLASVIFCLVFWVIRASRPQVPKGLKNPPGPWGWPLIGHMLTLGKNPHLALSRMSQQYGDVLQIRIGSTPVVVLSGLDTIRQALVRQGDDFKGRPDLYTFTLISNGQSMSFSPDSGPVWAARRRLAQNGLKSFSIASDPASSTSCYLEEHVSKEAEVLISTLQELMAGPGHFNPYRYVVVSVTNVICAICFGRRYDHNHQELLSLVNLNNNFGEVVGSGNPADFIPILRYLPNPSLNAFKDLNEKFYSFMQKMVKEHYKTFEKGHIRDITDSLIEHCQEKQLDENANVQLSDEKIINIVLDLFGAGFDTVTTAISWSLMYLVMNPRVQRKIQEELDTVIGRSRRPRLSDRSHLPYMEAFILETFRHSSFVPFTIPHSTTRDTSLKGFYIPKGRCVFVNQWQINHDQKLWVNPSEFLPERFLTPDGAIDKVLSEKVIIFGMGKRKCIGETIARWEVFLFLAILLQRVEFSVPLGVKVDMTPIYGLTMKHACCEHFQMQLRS
Method in brief: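 Adherent HEK293 cells transfected with pcDNA3.1/hCYP1A1 were exposed to B[a]P over 0.05–100 µM, with inhibitor at 3x its IC50 from the suspension HEK293-CYP1A1 assay. The EC50 of B[a]P for cell growth inhibition was derived. Cells transfected with empty plasmid were used for comparison. Values are mean and SD of three independent experiments.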

MCF7 [2] = experiment: Induction of cellular senescence in human MCF7 cells over expressing CYP1A assessed as increase in beta-gal-positive cells at 2 times of EC50 concentration incubated for 96 hrs by microscopic assay relative to control; assay type: functional
Method in brief: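 MCF7-1A1 cells were seeded at 25,000 per well and stabilised for 24 h, then treated for 96 h. Cells were fixed for 10 min at room temperature and stained for β-galactosidase at 37 °C without CO2 for 48 h. The percentage of blue-stained cells was counted by phase-contrast microscopy against untreated cultures.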

MCF7 [3] = experiment: Induction of cell cycle arrest in human MCF7 over expressing CYP1A cells assessed as accumulation at G2/M phase incubated for 24 hrs by PI staining based flow cytometric analysis (reference value: 22.6%); assay type: functional
MCF7 [4] = experiment: Induction of cell cycle arrest in human MCF7 over expressing CYP1A cells assessed as accumulation at S phase incubated for 24 hrs by PI staining based flow cytometric analysis (reference value: 20.1%); assay type: functional
Cytochrome P450 2C8 = molecular target: T2, Cytochrome P450 2C8 (Homo sapiens, UniProt P10632); experiment: Inhibition of human CYP2C8 expressed in Sacchrosomes by fluorescence based assay; assay type: ADME
T2 sequence (P10632 whole entry): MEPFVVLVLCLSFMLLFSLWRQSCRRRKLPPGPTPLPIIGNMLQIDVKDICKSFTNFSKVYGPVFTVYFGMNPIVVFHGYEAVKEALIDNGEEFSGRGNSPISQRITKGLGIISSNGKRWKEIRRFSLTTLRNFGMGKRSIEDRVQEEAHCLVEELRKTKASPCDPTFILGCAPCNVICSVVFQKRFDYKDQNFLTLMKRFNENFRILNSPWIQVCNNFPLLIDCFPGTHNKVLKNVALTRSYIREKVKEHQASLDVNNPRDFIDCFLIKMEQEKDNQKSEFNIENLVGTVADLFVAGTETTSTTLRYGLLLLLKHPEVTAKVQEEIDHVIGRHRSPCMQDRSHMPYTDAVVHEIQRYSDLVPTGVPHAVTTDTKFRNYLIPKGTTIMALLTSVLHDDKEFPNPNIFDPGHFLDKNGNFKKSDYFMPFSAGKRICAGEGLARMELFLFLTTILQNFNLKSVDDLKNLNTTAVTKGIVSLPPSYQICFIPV

Cytochrome P450 2B6 = molecular target: T3, Cytochrome P450 2B6 (Homo sapiens, UniProt P20813); experiment: Inhibition of human CYP2B6 expressed in Sacchrosomes by fluorescence based assay; assay type: ADME
T3 sequence (P20813 whole entry): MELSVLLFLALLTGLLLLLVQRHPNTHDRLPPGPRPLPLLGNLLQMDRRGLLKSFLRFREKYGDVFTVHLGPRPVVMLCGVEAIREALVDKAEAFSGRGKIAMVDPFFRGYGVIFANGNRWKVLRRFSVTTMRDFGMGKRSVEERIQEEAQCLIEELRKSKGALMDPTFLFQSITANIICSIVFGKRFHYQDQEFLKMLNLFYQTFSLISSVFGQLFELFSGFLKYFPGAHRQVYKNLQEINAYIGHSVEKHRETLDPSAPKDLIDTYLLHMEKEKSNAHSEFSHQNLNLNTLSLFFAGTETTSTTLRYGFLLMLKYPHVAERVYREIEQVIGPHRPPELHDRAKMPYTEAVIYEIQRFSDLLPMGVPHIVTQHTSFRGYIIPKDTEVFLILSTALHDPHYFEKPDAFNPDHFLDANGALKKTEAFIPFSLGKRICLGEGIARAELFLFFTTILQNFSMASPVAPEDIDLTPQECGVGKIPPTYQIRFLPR

Cytochrome P450 2A6 = molecular target: T4, Cytochrome P450 2A6 (Homo sapiens, UniProt P11509); experiment: Inhibition of human CYP2A6 expressed in Sacchrosomes by fluorescence based assay; assay type: ADME
T4 sequence (P11509 whole entry): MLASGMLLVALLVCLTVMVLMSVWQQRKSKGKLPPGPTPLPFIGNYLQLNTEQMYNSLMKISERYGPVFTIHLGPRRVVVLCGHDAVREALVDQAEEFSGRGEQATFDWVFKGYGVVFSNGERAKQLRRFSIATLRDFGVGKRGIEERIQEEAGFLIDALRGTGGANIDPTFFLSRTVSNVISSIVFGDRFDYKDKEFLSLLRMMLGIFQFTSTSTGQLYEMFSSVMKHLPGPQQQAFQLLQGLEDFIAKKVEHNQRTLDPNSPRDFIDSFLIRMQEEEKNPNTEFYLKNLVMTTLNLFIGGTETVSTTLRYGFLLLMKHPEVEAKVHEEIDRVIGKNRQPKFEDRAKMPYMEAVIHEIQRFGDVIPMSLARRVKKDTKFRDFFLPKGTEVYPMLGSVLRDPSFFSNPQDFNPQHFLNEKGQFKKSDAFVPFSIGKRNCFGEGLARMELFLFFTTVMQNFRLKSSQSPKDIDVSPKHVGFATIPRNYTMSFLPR

Cytochrome P450 1A1 [5] = molecular target: T1, Cytochrome P450 1A1; experiment: Inhibition of human CYP1A1 expressed in sacchrosomes using 7-ethoxyresorufin as substrate by fluorescence based assay
Method in brief: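 Enzymes were microsomal preparations isolated from recombinant baker's yeast (Sacchrosomes). Compounds were screened at 10 μM for percent inhibition, and IC50 values were also determined. Values are mean ± SD of three independent experiments. Alpha-naphthoflavone served as the positive control.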

Row | SMILES | Ratio IC50 (Homo sapiens) | Activity (Cytochrome P450 1A1 [1]) [%] | Activity (MCF7 [2]) [%] | Activity (MCF7 [3]) [%] | Activity (MCF7 [4]) [%] | IC50 (Cytochrome P450 2C8) [µM] | IC50 (Cytochrome P450 2B6) [µM] | IC50 (Cytochrome P450 2A6) [µM] | IC50 (Cytochrome P450 1A1 [5]) [µM]
1 | O=c1cc(-c2ccccc2)oc2c1ccc1occc12 [LANCEOLATIN B] | 19.5 | 100 | 60 | 9.2 | 7.1 | > 20 | > 20 | > 20 | 0.076
2 | COc1c(-c2ccc3c(c2)OCO3)oc2c(ccc3occc32)c1=O [PONGAPIN] | 53 | 100 | 60 | 8.3 | 6.7 | > 20 | > 20 | > 20 | 0.071
